In PMC11168086 (RSC Advances, 2024):
In brackets after ≈: the same amount, converted by molar mass.

Legend:
[1] = tested on: HeLa (cervical cancers) cells; test: MTT antiproliferative assay, HeLa; type: cell-based, human; settings: for IC50: Homo sapiens, 72 h
Summary of the method: (§1)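 Cells from ECACC were grown in MEM with 10% FBS, non-essential amino acids and penicillin-streptomycin, at 37 °C and 5% CO2. Cells were seeded at 5000 per well, left overnight, then exposed to test compound 72 h. MTT was added for 4 h, and formazan was dissolved in DMSO (60 min, 37 °C) and read at 545 nm. Compounds giving >50% inhibition at 10 μM were rerun over 0.1–30 μM for IC50. Two independent experiments used five wells each, with cisplatin as positive control.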

[2] = tested on: MCF7 (breast cancer) cells; test: MTT antiproliferative assay, MCF7; type: cell-based, human; settings: for IC50: MCF-7, MTT, 72 h; for Lipophilic efficiency (LipE = pIC50 – logP): MCF-7
Summary of the method: as §1

[3] = tested on: MDA-MB-231 (breast cancer) cells; test: MTT antiproliferative assay, MDA-MB-231; type: cell-based, human; settings: for IC50: Homo sapiens, MDA-MB-231, 72 h, MDA-MB-231, MTT, 72 h; for Lipophilic efficiency (LipE = pIC50 – logP): MDA-MB-231
Summary of the method: as §1

[4] = tested on: A2780 (ovarian cancer) cells; test: MTT antiproliferative assay, A2780; type: cell-based, human; settings: for IC50: Homo sapiens, A2780, 72 h; for Lipophilic efficiency (LipE = pIC50 – logP): A2780
Summary of the method: as §1

[5] = Kinetic aqueous solubility; type: physicochemical; settings: PBS buffer, pH 7.4, aqueous buffer, kinetic from dmso stock
Summary of the method: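 10 mM DMSO stocks were diluted into PBS pH 7.4 to a 500 μM target and shaken 2 h at room temperature. Samples were vacuum-filtered, diluted with acetonitrile to prevent precipitation, and scanned by UV-vis over 250–500 nm. Concentration was derived from a 3-point calibration at each compound's λmax.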

[6] = Intestinal-specific PAMPA; type: in vitro ADME; settings: pH 6.5
Summary of the method: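 Donor solutions at nominal 500 μM came from 10 mM DMSO stocks diluted in phosphate donor buffer, pH 6.5. The acceptor buffer held 5% DMSO. The membrane was phosphatidylcholine plus cholesterol in chloroform/dodecane/hexane (5:25:70 v/v). Plates were incubated 4 h at 37 °C, covered. Acceptor UV-vis absorbance was read over 250–500 nm. Pa was calculated by the Wohnsland–Faller equation from acceptor versus equilibrium absorbance at λmax.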

SMILES | IC50 [1] [µM] | IC50 ([2]; Homo sapiens, MCF7, 72 h) [µM] | IC50 [3] [µM] | IC50 [4] [µM] | solubility kinetic at 2 h [5] [µM] | Papp at 4 h, 500 μM [6] [×10⁻⁶ cm/s] | IC50 [2] [µM] | Lipophilic efficiency (LipE = pIC50 – logP) [2] | Lipophilic efficiency (LipE = pIC50 – logP) [1] | Lipophilic efficiency (LipE = pIC50 – logP) [3] | Lipophilic efficiency (LipE = pIC50 – logP) [4]
C[C@@H]1CC[C@@H]([C@@](O)(COCc2ccccc2)Cn2ccnc2)[C@H](OCc2ccccc2)C1 [Compound 42a] |  |  |  |  | 7.7 ± 0.7 (≈ 3.35 µg/mL) |  |  |  |  |  | 
C=C(C)[C@@H]1CC[C@@H](C)C[C@H]1OCc1ccc(OC)cc1 [Compound 2c] |  |  |  |  | 247 ± 2.8 (≈ 67.8 µg/mL) | 26.1 ± 5.4 |  |  |  |  | 
COc1ccc(COC[C@@](O)(CNCc2ccc(F)cc2)[C@@H]2CC[C@@H](C)C[C@H]2OCc2ccc(OC)cc2)cc1 [Compound 51a] | 2.8 | 1.6 | 1.9 | 1.5 | 259 ± 1.3 (≈ 143 µg/mL) | 19.7 ± 1.6 |  | −0.84 | −1.08 |  | −0.80
C=C(COCc1ccc(F)cc1)[C@@H]1CC[C@@H](C)C[C@H]1OCc1ccc(F)cc1 [Compound 30b] |  |  |  |  | 17.6 ± 0.6 (≈ 6.8 µg/mL) |  |  |  |  |  | 
C=C(COCc1ccccc1)[C@@H]1CC[C@@H](C)C[C@H]1OCc1ccccc1 [Compound 30a] |  |  |  |  | 40.8 ± 5 (≈ 14.3 µg/mL) |  |  |  |  |  | 
COc1ccc(CNC[C@](O)(COCc2ccc(F)cc2)[C@@H]2CC[C@@H](C)C[C@H]2OCc2ccc(F)cc2)cc1 [Compound 46a] | 2.5 | < 1 | 1.9 | 1.5 | 88 ± 0.9 (≈ 47.5 µg/mL) | 29.5 ± 3.6 | 0.9 |  | −1.33 | −1.22 | −1.12
C[C@@H]1CC[C@@H]([C@](O)(CNCc2cccc3ccccc23)COCc2ccccc2)[C@H](OCc2ccccc2)C1 [Compound 41a] | 2.6 | 5.9 | 3.6 | 5 | 1 ± 0.03 (≈ 0.524 µg/mL) |  |  | −2.64 | −2.28 | −2.42 | −2.57
C=C(C)[C@@H]1CC[C@@H](C)C[C@H]1OCc1ccc(F)cc1 [Compound 2b] |  |  |  |  | 90 ± 4.8 (≈ 23.6 µg/mL) | 50.7 ± 4.7 |  |  |  |  | 
C[C@@H]1CC[C@@H]([C@](O)(COCc2ccccc2)Cn2ccnc2)[C@H](OCc2ccccc2)C1 [Compound 42b] |  |  |  |  | 5.2 ± 0.3 (≈ 2.26 µg/mL) |  |  |  |  |  | 
C[C@@H]1CC[C@@H]([C@](O)(CNCc2ccc(F)cc2)COCc2ccc(F)cc2)[C@H](OCc2ccc(F)cc2)C1 [Compound 45a] | 2.9 | < 1 | 1.8 | 2.3 | 122 ± 4.5 (≈ 64.4 µg/mL) | 33.3 ± 3 | 0.84 | −0.69 | −1.23 | −1.02 | −1.12
C=C(COCc1ccc(OC)cc1)[C@@H]1CC[C@@H](C)C[C@H]1OCc1ccc(OC)cc1 [Compound 30c] | 24.7 |  |  |  | 31.5 ± 1.3 (≈ 12.9 µg/mL) |  |  |  |  |  | 
C[C@@H]1CC[C@@H]([C@@](O)(CNCc2cccc3ccccc23)COCc2ccccc2)[C@H](OCc2ccccc2)C1 [Compound 41b] | 2.5 | 5.7 | 2.6 | 4.1 | 0.5 ± 0.01 (≈ 0.262 µg/mL) |  |  | −2.62 | −2.27 | −2.28 | −2.48
C=C(C)[C@@H]1CC[C@@H](C)C[C@H]1OCc1ccccc1 [Compound 2a, O-benzyl isopulegol] |  |  |  |  | 1.1 ± 0.01 (≈ 0.269 µg/mL) |  |  |  |  |  | 

Second part, led by results:

IC50 [1] [µM] | IC50 ([2]; Homo sapiens, MCF7, 72 h) [µM] | IC50 [3] [µM] | IC50 [4] [µM] | solubility kinetic at 2 h [5] [µM] | Papp at 4 h, 500 μM [6] [×10⁻⁶ cm/s] | IC50 [2] [µM] | SMILES | Lipophilic efficiency (LipE = pIC50 – logP) [2] | Lipophilic efficiency (LipE = pIC50 – logP) [1] | Lipophilic efficiency (LipE = pIC50 – logP) [3] | Lipophilic efficiency (LipE = pIC50 – logP) [4]
11.6 | 7 | 16.7 | 12.3 | 38.7 ± 2 (≈ 14.6 µg/mL) | 39.3 ± 4.2 |  | C[C@@H]1CC[C@@H]([C@](C)(O)Cn2cnc3ccccc32)[C@H](OCc2ccccc2)C1 [Compound 15a] | 0.02 |  |  | 
5.2 | 3.5 | 9.9 | 9.3 | 31.8 ± 1 (≈ 12.3 µg/mL) | 9.8 ± 1.2 |  | C[C@@H]1CC[C@@H]([C@](C)(O)CNCc2cccc(F)c2)[C@H](OCc2ccccc2)C1 [Compound 8a] | 0.17 | 0.00 | −0.28 | −0.25
6.5 | 9.4 | 27.6 | 10.9 | 34.6 ± 1.1 (≈ 13.1 µg/mL) | 26.3 ± 4.6 |  | C[C@@H]1CC[C@@H]([C@@](C)(O)Cn2cnc3ccccc32)[C@H](OCc2ccccc2)C1 [Compound 15b] | −0.10 | 0.06 |  | 
2.6 | 2 | 4 | 4.1 | 2.8 ± 0.2 (≈ 1.33 µg/mL) |  |  | C[C@@H]1CC[C@@H]([C@](O)(CNCc2ccccc2)COCc2ccccc2)[C@H](OCc2ccccc2)C1 [Compound 34a] | −1.05 | −1.16 | −1.35 | −1.36
5.4 | 4.3 | 25 | 13.7 | 2.1 ± 0.1 (≈ 0.877 µg/mL) |  |  | C[C@@H]1CC[C@@H]([C@](C)(O)CNCc2cccc3ccccc23)[C@H](OCc2ccccc2)C1 [Compound 13a] | −0.94 | −1.04 |  | 
24.5 |  |  |  | 4.1 ± 0.7 (≈ 1.35 µg/mL) |  |  | C[C@@H]1CC[C@@H]([C@](C)(O)Cn2ccnc2)[C@H](OCc2ccccc2)C1 [Compound 14a] |  |  |  | 
4.3 | 1.9 | 5.7 | 7.3 | 25.7 ± 1 (≈ 10.2 µg/mL) | 20.6 ± 1.4 |  | COc1ccc(CNC[C@@](C)(O)[C@@H]2CC[C@@H](C)C[C@H]2OCc2ccccc2)cc1 [Compound 10a] | 0.32 | −0.03 | −0.15 | −0.25
3.7 | 1.4 | 2.2 | 1.6 | 202 ± 1 (≈ 108 µg/mL) | 32.4 ± 7.6 |  | COc1ccc(COC[C@@](O)(CNCc2ccccc2)[C@@H]2CC[C@@H](C)C[C@H]2OCc2ccc(OC)cc2)cc1 [Compound 50a] | −0.83 | −1.23 | −1.01 | −0.88
2.8 | 2.3 | 3.4 | 2.6 | 3.3 ± 0.01 (≈ 1.21 µg/mL) |  |  | C[C@@H]1CC[C@@H]([C@](C)(O)CNCc2ccccc2)[C@H](OCc2ccccc2)C1 [Compound 6a] | 0.18 | 0.09 | 0.01 | 0.12
3 | 0.96 | 2.7 | 2.1 | 97 ± 2.8 (≈ 49.4 µg/mL) | 23.2 ± 2.7 |  | C[C@@H]1CC[C@@H]([C@@](O)(CNCc2ccccc2)COCc2ccc(F)cc2)[C@H](OCc2ccc(F)cc2)C1 [Compound 44b] | −0.63 | −1.12 | −1.08 | −0.97
2.3 | 3.7 | 3.4 | 3.3 | 8 ± 1 (≈ 3.79 µg/mL) |  |  | C[C@@H]1CC[C@@H]([C@@](O)(CNCc2ccccc2)COCc2ccccc2)[C@H](OCc2ccccc2)C1 [Compound 34b] | −1.32 | −1.11 | −1.28 | −1.26
6.5 | 8.6 |  |  | 1.4 ± 0.02 (≈ 0.54 µg/mL) |  |  | C[C@@H]1CC[C@@H]([C@](C)(O)CNCc2ccccc2F)[C@H](OCc2ccccc2)C1 [Compound 9a] | −0.21 | −0.09 |  | 
1.3 | 0.88 | 1.5 | 2.2 | 163 ± 1.6 (≈ 83.1 µg/mL) | 28.8 ± 2.9 |  | C[C@@H]1CC[C@@H]([C@](O)(CNCc2ccccc2)COCc2ccc(F)cc2)[C@H](OCc2ccc(F)cc2)C1 [Compound 44a] | −0.59 | −0.78 | −0.81 | −1.00
24.3 | 20.3 |  |  | 2.5 ± 0.1 (≈ 0.964 µg/mL) |  |  | C[C@@H]1CC[C@@H]([C@](C)(O)CNCc2ccc(F)cc2)[C@H](OCc2ccccc2)C1 [Compound 7a] |  |  |  | 
